Experiments:
RAW264.7 [1] = test: Anti-inflammatory activity in mouse RAW264.7 cells assessed as inhibition of LPS-induced nitric oxide production preincubated for 30 mins followed by LPS-stimulation and measured after 24 hrs by Griess assay; type: functional, cell-based
Outline: (§1)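 RAW 264.7 macrophages stimulated with LPS; NO release quantified. Single-point screen at 50 μM; IC50 derived by nonlinear regression of sigmoidal dose–response curve, reported with 95% confidence intervals. Dexamethasone as positive control.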

RAW264.7 [2] = test: Cytotoxicity against mouse RAW264.7 cells assessed as reduction in cell viability at >50 uM measured after 24 hrs by MTT assay; type: cell-based; details: raw264.7, 24 h
RAW264.7 [3] = test: Anti-inflammatory activity in mouse RAW264.7 cells assessed as inhibition of LPS-induced nitric oxide production at 50 uM preincubated for 30 mins followed by LPS-stimulation and measured after 24 hrs by Griess assay relative to control; type: functional; outline: as §1

Question: For `CC1(C)CC[C@]2(C(=O)O)[C@H](O)C[C@]3(C)C(=CC[C@@H]4[C@@]5(C)C[C@H](O)[C@H](O[C@@H]6O[C@H](CO[C@@H]7OC[C@H](O)[C@H](O)[C@H]7O)[C@@H](O)[C@H](O)[C@H]6O)C(C)(C)[C@@H]5CC[C@]43C)[C@@H]2C1`, which IC50 (RAW264.7 [1]) is on record?
Answer: Its IC50 is greater than 50000 nM.

Question: What about the Activity (RAW264.7 [2]) of the same compound?
Answer: The Activity was “Non-Toxic”.

Question: For `C[C@@H]1C[C@H]2[C@@H]3CCC4=CC(=O)C=C[C@]4(C)[C@@]3(F)[C@@H](O)C[C@]2(C)[C@@]1(O)C(=O)CO` [DEXAMETHASONE], which IC50 (RAW264.7 [1]) is on record?
Answer: The IC50 was 10 nM.

Question: For `C[C@@H]1O[C@@H](O[C@H]2[C@H](OC(=O)[C@]34CCC(C)(C)C[C@H]3C3=CC[C@@H]5[C@@]6(C)C[C@H](O)[C@H](O[C@@H]7O[C@H](CO[C@@H]8OC[C@H](O)[C@H](O)[C@H]8O)[C@@H](O)[C@H](O)[C@H]7O)C(C)(C)[C@@H]6CC[C@@]5(C)[C@]3(C)CC4)OC[C@@H](O)[C@@H]2O)[C@H](O)[C@H](O[C@@H]2OC[C@](O)(CO)[C@H]2O)[C@H]1O[C@@H]1OC[C@@H](O)[C@H](O)[C@H]1O`, which IC50 (RAW264.7 [1]) is on record?
Answer: The IC50 was greater than 50000 nM.

Question: What about the Activity (RAW264.7 [2]) of the same compound?
Answer: The Activity was “Non-Toxic”.

Question: What does the source list for `C[C@@H]1O[C@@H](O[C@@H]2[C@@H](O)[C@H](O[C@@H]3[C@@H](O[C@@H]4OC[C@](O)(CO)[C@H]4O)[C@@H](O)[C@H](O[C@H]4[C@H](OC(=O)[C@]56CCC(C)(C)C[C@H]5C5=CC[C@@H]7[C@@]8(C)C[C@H](O)[C@H](O[C@@H]9O[C@H](CO[C@@H]%10OC[C@H](O)[C@H](O)[C@H]%10O)[C@@H](O)[C@H](O)[C@H]9O)C(C)(C)[C@@H]8CC[C@@]7(C)[C@]5(C)C[C@H]6O)OC[C@@H](O)[C@@H]4O)O[C@H]3C)OC[C@@H]2O)[C@H](O)[C@H](O)[C@H]1O`?
Answer: inhibition at 50 µM (RAW264.7 [3]): > 50%; IC50 (RAW264.7 [1]): 2700 nM

Question: With `C[C@@H]1O[C@@H](O[C@H]2[C@H](OC(=O)[C@]34CCC(C)(C)C[C@H]3C3=CC[C@@H]5[C@@]6(C)CC[C@H](O[C@@H]7O[C@H](CO[C@@H]8OC[C@H](O)[C@H](O)[C@H]8O)[C@@H](O)[C@H](O)[C@H]7O)C(C)(C)[C@@H]6CC[C@@]5(C)[C@]3(C)C[C@H]4O)OC[C@@H](O)[C@@H]2O)[C@H](O)[C@H](O)[C@H]1O[C@@H]1OC[C@H](O)[C@H](O[C@@H]2OC[C@@H](O)[C@H](O)[C@H]2O)[C@H]1O` as the compound, how does the inhibition at 50 µM (RAW264.7 [3]) read?
Answer: The inhibition at 50 µM was greater than 50%.

Question: And the IC50 (RAW264.7 [1])?
Answer: Its IC50 is 2100 nM.

Question: Which results are given for `CC1(C)CC[C@]2(C(=O)O[C@@H]3OC[C@@H](O)[C@H](O)[C@H]3O)[C@H](O)C[C@]3(C)C(=CC[C@@H]4[C@@]5(C)C[C@H](O)[C@H](O[C@@H]6O[C@H](CO[C@@H]7OC[C@H](O)[C@H](O)[C@H]7O)[C@@H](O)[C@H](O)[C@H]6O)C(C)(C)[C@@H]5CC[C@]43C)[C@@H]2C1`?
Answer: IC50 (RAW264.7 [1]): > 50000 nM; Activity (RAW264.7 [2]): Non-Toxic

Question: With `C[C@@H]1O[C@@H](O[C@@H]2[C@@H](O[C@@H]3O[C@@H](C)[C@H](O[C@@H]4OC[C@@H](O)[C@H](O)[C@H]4O)[C@@H](O[C@@H]4OC[C@](O)(CO)[C@H]4O)[C@H]3O)[C@H](OC(=O)[C@]34CCC(C)(C)C[C@H]3C3=CC[C@@H]5[C@@]6(C)C[C@H](O)[C@H](O[C@@H]7O[C@H](CO[C@@H]8OC[C@H](O)[C@H](O)[C@H]8O)[C@@H](O)[C@H](O)[C@H]7O)C(C)(C)[C@@H]6CC[C@@]5(C)[C@]3(C)CC4)OC[C@H]2O)[C@H](O)[C@H](O)[C@H]1O` as the compound, how does the inhibition at 50 µM (RAW264.7 [3]) read?
Answer: The inhibition at 50 µM was greater than 50%.

Question: What about the IC50 (RAW264.7 [1]) of the same compound?
Answer: Its IC50 is 42100 nM.

Reference: ChEMBL document CHEMBL4316631, “Anti-inflammatory Potential of Saponins from Aster tataricus via NF-κB/MAPK Activation” (J Nat Prod, 2019)
